Results: ChEMBL document CHEMBL6127097, “Structure-Guided Discovery of cis-Hexahydro-pyrido-oxazinones as Reversible, Drug-like Monoacylglycerol Lipase Inhibitors” (J Med Chem, 2024)
Calls of active or inactive are those of the source. The rule behind the calls is not given here.

What was measured:
[1] = target: T1, Monoglyceride lipase (Homo sapiens) (UniProt Q99685); assay: Binding affinity to human MAGL assessed as dissociation rate constant by SPR analysis
T1 sequence (whole entry): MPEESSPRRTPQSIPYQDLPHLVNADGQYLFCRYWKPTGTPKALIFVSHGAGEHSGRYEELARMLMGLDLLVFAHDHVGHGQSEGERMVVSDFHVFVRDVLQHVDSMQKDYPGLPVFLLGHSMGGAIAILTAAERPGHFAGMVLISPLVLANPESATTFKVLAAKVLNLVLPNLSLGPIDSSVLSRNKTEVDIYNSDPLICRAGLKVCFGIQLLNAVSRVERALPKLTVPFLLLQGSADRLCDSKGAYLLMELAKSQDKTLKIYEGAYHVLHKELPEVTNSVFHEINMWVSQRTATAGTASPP
Procedure, shortened: (§1)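 Human or rat MAGL was immobilized by amine coupling without ethanolamine quenching. Runs were done at 18 °C in 10 mM HEPES, 150 mM NaCl, 0.05% P20, 50 µM EDTA, pH 7.4, with 1% DMSO. Single-cycle kinetics used five concentrations, top 1 µM in 2-fold steps, at 30 µL/min, giving kon, koff and Kd.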

[2] = target: T2, Monoglyceride lipase (Rattus norvegicus) (UniProt Q8R431); assay: Binding affinity to rat MAGL assessed as dissociation rate constant by SPR analysis; procedure, shortened: as §1
T2 sequence (whole entry): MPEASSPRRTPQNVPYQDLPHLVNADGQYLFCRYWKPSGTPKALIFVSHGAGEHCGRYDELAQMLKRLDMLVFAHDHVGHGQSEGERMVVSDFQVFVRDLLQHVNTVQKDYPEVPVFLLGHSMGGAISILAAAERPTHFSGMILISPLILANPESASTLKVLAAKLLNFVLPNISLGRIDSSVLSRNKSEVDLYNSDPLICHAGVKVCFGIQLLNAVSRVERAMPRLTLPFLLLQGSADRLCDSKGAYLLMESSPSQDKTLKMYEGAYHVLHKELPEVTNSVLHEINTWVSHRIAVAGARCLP

[3] = target: T3, Lysophosphatidylserine lipase ABHD12 (Mus musculus) (UniProt Q99LR1); assay: Inhibition of ABHD12 in mouse brain lysates at 10 uM by ABPP assay; assay type: subcellular
T3 sequence (whole entry): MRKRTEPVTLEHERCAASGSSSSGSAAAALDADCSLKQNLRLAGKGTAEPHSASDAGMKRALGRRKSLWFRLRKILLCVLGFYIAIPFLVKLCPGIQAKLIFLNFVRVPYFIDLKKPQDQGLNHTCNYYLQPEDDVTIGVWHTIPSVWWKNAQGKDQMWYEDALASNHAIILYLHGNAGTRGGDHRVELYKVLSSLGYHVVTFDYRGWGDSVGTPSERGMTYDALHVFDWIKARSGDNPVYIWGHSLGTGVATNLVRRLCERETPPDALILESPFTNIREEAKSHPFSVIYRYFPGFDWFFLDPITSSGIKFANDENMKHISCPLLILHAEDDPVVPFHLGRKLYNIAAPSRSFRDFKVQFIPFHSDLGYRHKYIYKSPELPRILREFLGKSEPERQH
Procedure, shortened: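 Gel-based activity-based protein profiling of hydrolases, with the inhibitor at 10 µM.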

[4] = target: T4, Monoglyceride lipase (Mus musculus) (UniProt O35678); assay: In vivo receptor occupancy at MAGL receptor in mouse at 10 mg/kg, ip measured after 4 hrs; assay type: functional, organism-based
T4 sequence (whole entry): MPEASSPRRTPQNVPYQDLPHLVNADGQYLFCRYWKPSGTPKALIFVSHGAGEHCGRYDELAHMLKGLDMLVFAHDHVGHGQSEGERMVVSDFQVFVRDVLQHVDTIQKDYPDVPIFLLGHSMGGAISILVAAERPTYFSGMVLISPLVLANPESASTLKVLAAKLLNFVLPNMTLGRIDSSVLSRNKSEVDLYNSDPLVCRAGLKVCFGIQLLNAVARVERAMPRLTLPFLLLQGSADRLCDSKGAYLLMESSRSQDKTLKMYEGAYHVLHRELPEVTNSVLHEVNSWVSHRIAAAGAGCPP

Mus musculus = assay: Upregulation of brain 2-AG level in mouse at 30 mg/kg, ip measured after 2 hrs; assay type: functional, organism-based
Procedure, shortened: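 Mice dosed i.p. in NaCl/DMSO/TW80 (80/10/10): 3, 10 or 30 mg/kg with sacrifice at 4 h, or 30 mg/kg over a 24 h time course. Brain extract 2-AG and AA were measured by LC/MS.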

[5] = target: T4, Monoglyceride lipase (Mus musculus); assay: In vivo receptor occupancy at MAGL receptor in mouse at 30 mg/kg, ip measured after 16 hrs; assay type: functional, organism-based
Procedure, shortened: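 Mice dosed 30 mg/kg i.p. in NaCl/DMSO/TW80 (80/10/10). Brain proteome was prepared at set time points over 24 h and MAGL occupancy read by activity-based protein profiling.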

[6] = Chemical stability at pH 6.5 incubated for 2 hrs; assay type: physicochemical; settings: buffer, pH 6.5, 2 h
Procedure, shortened: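 Compound was held in aqueous buffer at the stated pH for 2 h at 37 °C.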

human P-gp = assay: Apparent permeability across apical to basolateral side in pig LLC-PK1 cells expressing human P-gp; assay type: ADME, cell-based, Sus scrofa
Procedure, shortened: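 LLC-PK1 porcine kidney cells transfected with human or mouse P-gp were grown as polarized monolayers on filter membranes. Compound was dosed to the apical side and receiver appearance followed over 3 h at 37 °C. A→B Papp was measured with the P-gp inhibitor zosuquidar present at 1 µM.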

[7] = Half-life in Wistar rat at 1 mg/kg, iv measured upto 24 hrs by LC-MS/MS analysis; assay type: ADME, organism-based; settings: in vivo
Procedure, shortened: (§2)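 Male Wistar rats, single dose. i.v. in NMP/0.9% NaCl 30:70; p.o. and i.p. in NMP/HPMC/diisooctyl sulfosuccinate 10:90; 3 per i.v./p.o. group, 6 i.p. K2EDTA plasma sampled 0.083–7 h, plus 24 h for i.v./p.o.; brain and CSF at 1, 2, 7 h (i.p. only). LC-MS/MS, noncompartmental analysis.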

[8] = Tmax in Wistar rat at 5 mg/kg, po measured upto 24 hrs by LC-MS/MS analysis; assay type: ADME, organism-based; settings: in vivo; procedure, shortened: as §2
[9] = AUClast in Wistar rat at 5 mg/kg, po measured upto 24 hrs by LC-MS/MS analysis; assay type: ADME, organism-based; settings: in vivo
Procedure, shortened: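 Male Wistar rats (N = 3 per group) received a single dose. The i.v. dose was 1 mg/kg in NMP/0.9% NaCl 30:70. The p.o. dose was 5 mg/kg in NMP/HPMC/diisooctyl sulfosuccinate 10:90. Blood was taken into K2EDTA from 0.083 (i.v.) or 0.25 h to 24 h. Plasma was assayed by LC-MS/MS and analysed non-compartmentally.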

[10] = AUClast in Wistar rat at 10 mg/kg, ip measured upto 24 hrs by LC-MS/MS analysis; assay type: ADME, organism-based; settings: in vivo
[11] = Ratio of drug concentration in Wistar rat brain to plasma at 10 mg/kg, ip measured upto 7 hrs by LC-MS/MS analysis; assay type: ADME, organism-based; procedure, shortened: as §2
[12] = Drug concentration in mouse CSF at 30 mg/kg, ip measured after 4 hrs; assay type: ADME, organism-based, Cerebrospinal fluid; settings: read-out: Ct
[13] = Drug concentration in mouse CSF at 30 mg/kg, ip measured after 8 hrs; assay type: ADME, organism-based, Cerebrospinal fluid; settings: read-out: Ct
[14] = Drug concentration in mouse CSF at 30 mg/kg, ip measured after 24 hrs; assay type: ADME, organism-based, Cerebrospinal fluid; settings: read-out: Ct

K [1] | K [2] | inhibition [3] | Activity [4] | Activity [5] | Stability [6] | Papp A→B (human P-gp) | half-life [7] | Tmax [8] | AUC(0-t) at 24 h [9] | AUC(0-t) at 24 h [10] | Kp at 7 h [11] | concentration at 4 h [12] | concentration at 8 h [13] | concentration at 24 h [14] | Structure (SMILES) | Activity (Mus musculus)
7.5 10^-3/s | 16.8 10^-3/s | inactive | 79% | 60% | – | – | – | – | – | – | – | – | – | – | O=C1CO[C@H]2CCN(C(=O)N3CCC(Cc4ccc(C(F)(F)F)cc4)CC3)C[C@H]2N1 [listing 1 of 2 here] | Active
– | – | – | – | – | Stable | 17.6 ×10⁻⁶ cm/s | 5.1 h | 6 h | 19100 ng·h/mL | 40200 ng·h/mL | 1.1 | 455 nM | 346 nM | 2 nM | O=C1CO[C@H]2CCN(C(=O)N3CCC(Cc4ccc(C(F)(F)F)cc4)CC3)C[C@H]2N1 [listing 2 of 2 here] | –
